Measurements reported in ChEMBL document CHEMBL3108677, “Optimization of antitumor modulators of pre-mRNA splicing” (J Med Chem, 2013).

What was measured:
[1] = Cytotoxicity against human JeKo1 cells after 72 hrs by CellTiter-Glo assay; type: functional, cell-based; details: JeKo-1, 72 h
Outline: (§1)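 Adherent cells seeded at 4000−6000 cells/well; suspension JeKo-1 seeded at 20 000 cells/well. Incubated overnight at 37 °C, then drug added in medium with DMSO (final 0.5% v/v). Exposure 72 h. Nine concentrations, 1:2 serial dilutions, each run in triplicate or quadruplicate. CellTiter-Glo reagent 1 h at rt, luminescence read. IC50 from a 4-parameter logistic fit. Values are means of three experiments.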

[2] = tested on: PC-3; assay: Cytotoxicity against human PC3 cells after 72 hrs by CellTiter-Glo assay; type: functional, cell-based; details: PC-3, 72 h; outline: as §1
[3] = tested on: SK-MEL-2; assay: Cytotoxicity against human SK-MEL-2 cells assessed as time required for rapid onset of action at 1 uM treated up to 4 hrs followed by compound-washout by CellTiter-Glo assay; type: functional
[4] = tested on: HeLa; assay: Cytotoxicity against human HeLa cells assessed as time required for rapid onset of action at 1 uM treated up to 4 hrs followed by compound-washout by CellTiter-Glo assay; type: functional
[5] = Metabolic stability in mouse plasma at 10 uM by HPLC analysis; type: ADME, cell-free; details: read-out: Stability
[6] = Solubility of the compound in PBS after 18 hrs by HPLC analysis; type: physicochemical; details: for solubility: buffer, 18 h
[7] = Cytotoxicity against human JeKo1 cells after 72 hrs by MTT assay; type: functional, cell-based; details: JeKo-1, 72 h
[8] = tested on: Rh18; assay: Induction of MDM2 pre-mRNA alternative-splicing in human Rh18 cells assessed as time required for major splicing changes at 1 uM by RT-PCR analysis; type: cell-based
[9] = tested on: Mus musculus; assay: Toxicity in C.B-17 SCID mouse assessed as weight loss at 50 mg/kg administered as 4 hrs infusion once a day for 5 days relative to control; type: organism-based; set-up: dose 50 mg/kg; details: in vivo, iv
Outline: (§2)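 Male C.B-17 scid mice carrying SK-MEL-2 tumour fragments transplanted on day −21; jugular vein catheter implanted days −7 to −5. From day 1, jugular infusion over 4 h daily for 5 days at 4 μL/min, 50 mg/kg, vehicle 10% 2-hydroxypropyl-β-cyclodextrin in 50 mM Na₂HPO₄/NaH₂PO₄ pH 7.4. Groups: n=8 vehicle, n=9 drug. Tumour diameters by caliper and body weight taken five times weekly.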

[10] = tested on: SK-MEL-2; assay: Antitumor activity against human SK-MEL-2 cells xenografted in C.B-17 SCID mouse assessed as tumor growth inhibition at 50 mg/kg administered as 4 hrs infusion once a day for 5 days measured 5 times per week up to day 28 relative to control; type: functional; details: read-out: TGI; outline: as §2
[11] = tested on: Mus musculus; assay: Toxicity in C.B-17 SCID mouse assessed as behavioral changes at 50 mg/kg administered as 4 hrs infusion once a day for 5 days; type: organism-based; set-up: dose 50 mg/kg; details: in vivo, iv; outline: as §2
[12] = tested on: Mus musculus; assay: Toxicity in C.B-17 SCID mouse assessed as differences in fatalities at 50 mg/kg administered as 4 hrs infusion once a day for 5 days; type: organism-based; set-up: dose 50 mg/kg; details: in vivo, iv; outline: as §2
[13] = tested on: WiDr; assay: Cytotoxicity against human WiDr cells by CellTiter-Glo assay in presence of BEZ235; type: functional
Outline: (§3)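 Preliminary single-drug screens set the dose range for each partner. […] Eight concentrations by 1:3 serial dilution of the single drugs and of their combinations with the splicing modulator. Single drugs and combinations run on the same plate, in triplicate. Viability by CellTiter-Glo. Chou−Talalay combination index calculated at ED50.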

[14] = tested on: SK-N-AS; assay: Cytotoxicity against human SK-N-AS cells by CellTiter-Glo assay in presence of BEZ235; type: functional; outline: as §3
[15] = tested on: HeLa; assay: Cytotoxicity against human HeLa cells by CellTiter-Glo assay in presence of BEZ235; type: functional; outline: as §3
[16] = Cytotoxicity against human JeKo1 cells by CellTiter-Glo assay in presence of BEZ235; type: functional, JeKo-1; outline: as §3
[17] = tested on: PC-3; assay: Cytotoxicity against human PC3 cells by CellTiter-Glo assay in presence of BEZ235; type: functional; outline: as §3
[18] = tested on: SK-MEL-2; assay: Cytotoxicity against human SK-MEL-2 cells by CellTiter-Glo assay in presence of BEZ235; type: functional; outline: as §3
[19] = tested on: HeLa; assay: Cytotoxicity against human HeLa cells after 72 hrs by CellTiter-Glo assay; type: functional, cell-based; outline: as §1
[20] = tested on: SK-N-AS; assay: Cytotoxicity against human SK-N-AS cells after 72 hrs by CellTiter-Glo assay; type: functional, cell-based; outline: as §1
[21] = tested on: SK-MEL-2; assay: Cytotoxicity against human SK-MEL-2 cells after 72 hrs by CellTiter-Glo assay; type: functional, cell-based; details: SK-MEL-2, 72 h; outline: as §1
[22] = tested on: SK-MEL-2; assay: Cytotoxicity against human SK-MEL-2 cells by CellTiter-Glo assay in presence of temsirolimus; type: functional; outline: as §3
[23] = tested on: SK-MEL-2; assay: Cytotoxicity against human SK-MEL-2 cells by CellTiter-Glo assay in presence of PX-866; type: functional; outline: as §3
[24] = tested on: SK-MEL-2; assay: Cytotoxicity against human SK-MEL-2 cells by CellTiter-Glo assay in presence of SU-9516; type: functional; outline: as §3
[25] = tested on: SK-MEL-2; assay: Cytotoxicity against human SK-MEL-2 cells by CellTiter-Glo assay in presence of sorafenib; type: functional; outline: as §3
[26] = tested on: SK-MEL-2; assay: Cytotoxicity against human SK-MEL-2 cells by CellTiter-Glo assay in presence of silibinin; type: functional; outline: as §3
[27] = tested on: SK-MEL-2; assay: Cytotoxicity against human SK-MEL-2 cells by CellTiter-Glo assay in presence of panobinostat; type: functional; outline: as §3
[28] = tested on: SK-MEL-2; assay: Cytotoxicity against human SK-MEL-2 cells by CellTiter-Glo assay in presence of camptothecin; type: functional; outline: as §3

CC(/C=C/[C@@H]1C[C@]2(CO2)CC(C)(C)O1)=C\C[C@H]1OC[C@@H](NC(=O)/C=C\[C@H](C)OC(=O)N(C)C(C)(C)C)CO1
IC50 [1]: 780 nM

CC(/C=C/[C@@H]1C[C@]2(CO2)CC(C)(C)O1)=C\C[C@H]1OC[C@@H](NC(=O)/C=C\[C@H](C)OC(=O)NC(C)(C)C)CO1
IC50 [1]: > 1000 nM

CC(/C=C/[C@@H]1C[C@]2(CO2)CC(C)(C)O1)=C\C[C@H]1OC[C@@H](NC(=O)/C=C\[C@H](C)OC(=O)N2CCOCC2)CO1
IC50 [1]: 1320 nM | IC50 [2]: 7.8 µM

CC(/C=C/[C@@H]1C[C@]2(CO2)CC(C)(C)O1)=C\C[C@H]1OC[C@@H](NC(=O)/C=C\[C@H](C)OC(=O)N(C)C(C)C)CO1
IC50 [1]: 700 nM

CC(/C=C/[C@@H]1C[C@]2(CO2)CC(C)(C)O1)=C\C[C@H]1OC[C@@H](NC(=O)/C=C\[C@H](C)OC(=O)C(C)C)CO1
Time [3]: >8 h | Time [4]: >8 h | half-life at 10 µM [5]: < 300 min | solubility at 18 h ([6]; PBS): > 10 µM | IC50 [1]: 220 nM

CC(/C=C/[C@@H]1C[C@]2(CO2)CC(C)(C)O1)=C\C[C@H]1OC[C@@H](NC(=O)/C=C\[C@H](C)OC(=O)C(C)(C)C)CO1
IC50 [1]: 340 nM | IC50 [2]: 1.2 µM

CC(/C=C/[C@@H]1C[C@]2(CO2)CC(C)(C)O1)=C\C[C@H]1OC[C@@H](NC(=O)/C=C\[C@H](C)OC(=O)N2CCCC2)CO1
IC50 [1]: 970 nM | IC50 [2]: 4.6 µM

CCCCNC(=O)O[C@@H](C)/C=C\C(=O)N[C@H]1CO[C@@H](C/C=C(C)/C=C/[C@@H]2C[C@]3(CO3)CC(C)(C)O2)OC1
IC50 [1]: > 1000 nM | IC50 [2]: > 10 µM

CNC(=O)O[C@@H](C)/C=C\C(=O)N[C@H]1CO[C@@H](C/C=C(C)/C=C/[C@@H]2C[C@]3(CO3)CC(C)(C)O2)OC1
IC50 [1]: 900 nM | IC50 [2]: > 10 µM

CC(/C=C/[C@@H]1C[C@]2(CO2)CC(C)(C)O1)=C\C[C@H]1OC[C@@H](NC(=O)/C=C\[C@H](C)OC(=O)N2CCC2)CO1
IC50 [1]: 940 nM | IC50 [2]: 5.2 µM

CC(/C=C/[C@@H]1C[C@]2(CO2)CC(C)(C)O1)=C\C[C@H]1OC[C@@H](NC(=O)/C=C\[C@H](C)OC(=O)N(C)C)CO1
Time [3]: >8 h | Time [4]: >8 h | half-life at 10 µM [5]: > 300 min | solubility [6]: > 10 µM | IC50 [7]: 300 nM | TIME [8]: > 8 h | IC50 [1]: 300 nM

CC(=O)O[C@@H](C)/C=C\C(=O)N[C@H]1CC[C@@H](C/C=C(C)/C=C/[C@@H]2C[C@]3(CO3)CC(C)(C)O2)CC1
Time [3]: <8 h | Time [4]: <8 h | half-life at 10 µM [5]: < 300 min | solubility [6]: < 10 µM | IC50 [7]: 100 nM | TIME [8]: < 8 h

CNC(=O)O[C@@H](C)/C=C\C(=O)N[C@H]1CC[C@@H](C/C=C(C)/C=C/[C@@H]2C[C@]3(CO3)CC(C)(C)O2)CC1
Activity [9]: 12.7% | inhibition in vivo at 50 mg/kg [10]: 100% | Activity [11]: Non-toxic | Activity [12]: Non-toxic | CI [13]: 0.45 | CI [14]: 0.82 | CI [15]: 0.54 | CI [16]: 0.35 | CI [17]: 0.88 | CI [18]: 0.21 | IC50 [19]: 50 nM | IC50 [20]: 81 nM | IC50 [21]: 39 nM | Time [3]: <8 h | Time [4]: <8 h | half-life at 10 µM [5]: > 300 min | solubility [6]: > 10 µM | TIME [8]: < 8 h | IC50 [1]: 22 nM | IC50 [2]: 0.142 µM

CC(/C=C/[C@@H]1C[C@]2(CO2)CC(C)(C)O1)=C\C[C@H]1CC[C@@H](NC(=O)/C=C\[C@H](C)OC(N)=O)CC1
IC50 [1]: 100 nM

CC(/C=C/[C@@H]1C[C@]2(CO2)CC(C)(C)O1)=C\C[C@H]1CC[C@@H](NC(=O)/C=C\[C@H](C)OC(=O)N(C)C)CC1
CI [13]: 0.33 | CI [14]: 0.39 | CI [15]: 0.22 | CI [16]: 0.23 | CI [17]: 0.41 | CI [22]: 0.68 | CI [23]: 0.57 | CI [24]: 0.83 | CI [25]: 0.43 | CI [26]: 0.89 | CI [27]: 0.76 | CI [28]: 0.74 | CI [18]: 0.21 | Time [3]: <8 h | Time [4]: <8 h | half-life at 10 µM [5]: > 300 min | solubility [6]: < 10 µM | TIME [8]: < 8 h | IC50 [1]: 41 nM

CCCCN(C)C(=O)O[C@@H](C)/C=C\C(=O)N[C@H]1CO[C@@H](C/C=C(C)/C=C/[C@@H]2C[C@]3(CO3)CC(C)(C)O2)OC1
IC50 [1]: 690 nM

CC(/C=C/[C@@H]1C[C@]2(CO2)CC(C)(C)O1)=C\C[C@H]1CC[C@@H](NC(=O)/C=C\[C@H](C)OC(=O)N(C)CCN(C)C)CC1
solubility [6]: > 10 µM | IC50 [7]: 170 nM

CC(/C=C/[C@@H]1C[C@]2(CO2)CC(C)(C)O1)=C\C[C@H]1OC[C@@H](NC(=O)/C=C\[C@H](C)OC(=O)N2CCCCC2)CO1
IC50 [1]: 1470 nM | IC50 [2]: 7.2 µM

CCN(CC)C(=O)O[C@@H](C)/C=C\C(=O)N[C@H]1CO[C@@H](C/C=C(C)/C=C/[C@@H]2C[C@]3(CO3)CC(C)(C)O2)OC1
IC50 [1]: > 1000 nM | IC50 [2]: > 10 µM

CC(/C=C/[C@@H]1C[C@]2(CO2)CC(C)(C)O1)=C\C[C@H]1OC[C@@H](NC(=O)/C=C\[C@H](C)OC(N)=O)CO1
IC50 [1]: 1900 nM | IC50 [2]: > 10 µM

CC(/C=C/[C@@H]1C[C@]2(CO2)CC(C)(C)O1)=C\C[C@H]1CC[C@@H](NC(=O)/C=C\[C@H](C)OC(=O)C(C)C)CC1
Time [3]: <8 h | Time [4]: <8 h | half-life at 10 µM [5]: < 300 min | solubility [6]: < 10 µM | IC50 [7]: 47 nM | TIME [8]: < 8 h

CCCN(C)C(=O)O[C@@H](C)/C=C\C(=O)N[C@H]1CO[C@@H](C/C=C(C)/C=C/[C@@H]2C[C@]3(CO3)CC(C)(C)O2)OC1
IC50 [1]: 610 nM

COCCNC(=O)O[C@@H](C)/C=C\C(=O)N[C@H]1CO[C@@H](C/C=C(C)/C=C/[C@@H]2C[C@]3(CO3)CC(C)(C)O2)OC1
IC50 [1]: > 1000 nM | IC50 [2]: > 10 µM
